Experimental data published in ChEMBL document CHEMBL1122269, “Synthesis and biological evaluation of neutral derivatives of 5-fluoro-2'-deoxyuridine 5'-phosphate” (1983).

Experiments:
P388 [1] = assay: Median survival time (MST) of murine leukemia P388 (1*10e 6 cells) sensitive to 5-FU in mice at dose of 300 mg/kg(ip); format: functional, Mus musculus
Method in brief: (§1)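 Male BDF₁ mice, six per group, average weight 23 g, were inoculated ip with 1×10^6 P-388 cells on day 0. Compound in 0.9% saline was given ip daily for 5 days from 24 h post-implant. Mice were followed for 60 days or until death, and median survival time was recorded. Saline-treated controls numbered 20 mice.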

P388 [2] = assay: Percentage increase in life span of murine leukemia P388 sensitive to 5-FU, at dose 108 mg/kg; format: functional; conditions: Mus musculus
Method in brief: (§2)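 P-388 model in male BDF₁ mice, six per group, average weight 23 g: 1×10^6 cells ip on day 0, then compound in 0.9% saline ip daily ×5 from 24 h. Mice were observed up to 60 days. % ILS = (T/C − 1) × 100, using median survival of treated mice versus saline-treated controls.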

P388 [3] = assay: Average percentage weight change on day 6 in murine leukemia P388 sensitive to 5-FU at dose 300 mg/kg; format: functional, Mus musculus
Method in brief: (§3)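 Male BDF₁ mice, six per group, average weight 23 g, were inoculated ip on day 0 with 1×10^6 P-388 leukemia cells, either 5-FU-sensitive or 5-FU-resistant. Compound in 0.9% saline was given ip once daily for 5 consecutive days, starting 24 h after tumor transplantation. Saline-treated animals served as controls.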

P388 [4] = assay: Percentage increase in life span of murine leukemia P388 resistant to 5-FU, at a dose 300 mg/kg; format: functional; conditions: Mus musculus; method in brief: as §2
P388 [5] = assay: Average percentage weight change on day 6 in murine leukemia P388 sensitive to 5-FU at dose 108 mg/kg; format: functional, Mus musculus; method in brief: as §3
P388 [6] = assay: Median survival time (MST) of murine leukemia P388 (1*10e 6 cells) sensitive to 5-FU in mice at dose of 180 mg/kg(ip); format: functional, Mus musculus; method in brief: as §1
P388 [7] = assay: Average percentage weight change on day 6 in murine leukemia P388 resistant to 5-FU at dose 108 mg/kg; format: functional, Mus musculus; method in brief: as §3
P388 [8] = assay: Median survival time (MST) of murine leukemia P388 (1*10e 6 cells) sensitive to 5-FU in mice at dose of 108 mg/kg(ip); format: functional, Mus musculus; method in brief: as §1
P388 [9] = assay: Average percentage weight change on day 6 in murine leukemia P388 sensitive to 5-FU at dose 500 mg/kg; format: functional, Mus musculus; method in brief: as §3
P388 [10] = assay: Median survival time (MST) of murine leukemia P388 (1*10e 6 cells) resistant to 5-FU in mice at dose of 300 mg/kg(ip); format: functional, Mus musculus; method in brief: as §1
P388 [11] = assay: Average percentage weight change on day 6 in murine leukemia P388 resistant to 5-FU at dose 500 mg/kg; format: functional, Mus musculus; method in brief: as §3
P388 [12] = assay: Average percentage weight change on day 6 in murine leukemia P388 resistant to 5-FU at dose 300 mg/Kg; format: functional, Mus musculus; method in brief: as §3
P388 [13] = assay: Median survival time (MST) of murine leukemia P388 (1*10e 6 cells) resistant to 5-FU in mice at dose of 500 mg/kg(ip); format: functional, Mus musculus; method in brief: as §1
P388 [14] = assay: Median survival time (MST) of murine leukemia P388 (1*10e 6 cells) resistant to 5-FU in mice at dose of 180 mg/kg(ip); format: functional, Mus musculus; method in brief: as §1
P388 [15] = assay: Percentage increase in life span of murine leukemia P388 resistant to 5-FU at dose 108 mg/kg; format: functional; conditions: Mus musculus; method in brief: as §2
P388 [16] = assay: Percentage increase in life span of murine leukemia P388 resistant to 5-FU at dose 500 mg/kg; format: functional; conditions: Mus musculus; method in brief: as §2
P388 [17] = assay: Median survival time (MST) of murine leukemia P388 (1*10e 6 cells) sensitive to 5-FU in mice at dose of 500 mg/kg(ip); format: functional, Mus musculus; method in brief: as §1
P388 [18] = assay: Percentage increase in life span of murine leukemia P388 sensitive to 5-FU, at dose 180 mg/kg; format: functional; conditions: Mus musculus; method in brief: as §2
P388 [19] = assay: Median survival time (MST) of murine leukemia P388 (1*10e 6 cells) resistant to 5-FU in mice at dose of 108 mg/kg(ip); format: functional, Mus musculus; method in brief: as §1
P388 [20] = assay: Percentage increase in life span of murine leukemia P388 sensitive to 5-FU, at dose 300 mg/kg; format: functional; conditions: Mus musculus; method in brief: as §2
P388 [21] = assay: Average percentage weight change on day 6 in murine leukemia P388 sensitive to 5-FU at dose 180 mg/kg; format: functional, Mus musculus; method in brief: as §3
P388 [22] = assay: Average percentage weight change on day 6 in murine leukemia P388 resistant to 5-FU at dose 180 mg/kg; format: functional, Mus musculus; method in brief: as §3
P388 [23] = assay: Percentage increase in life span of murine leukemia P388 resistant to 5-FU at dose 180 mg/kg; format: functional; conditions: Mus musculus; method in brief: as §2
P388 [24] = assay: Percentage increase in life span of murine leukemia P388 sensitive to 5-FU at dose 500 mg/kg; format: functional; conditions: Mus musculus; method in brief: as §2
P388 [25] = assay: Median survival time (MST) of murine leukemia P388 (1*10e 6 cells) sensitive to 5-FU in mice, dose of 35 mg/kg(ip); format: functional, Mus musculus; method in brief: as §1
P388 [26] = assay: Median survival time (MST) of murine leukemia P388 (1*10e 6 cells) resistant to 5-FU in mice, dose of 20 mg/kg (i.p.); format: functional, Mus musculus; conditions: route intraperitoneal; method in brief: as §1
P388 [27] = assay: Average percentage weight change on day 6 in murine leukemia P388 resistant to 5-FU at a dose of 35 mg/kg; format: functional, Mus musculus
Method in brief: (§4)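 Male BDF₁ mice, six per group, average weight 23 g, were given 1×10^6 P-388 cells ip on day 0. Compound in 0.9% saline was dosed ip once daily for 5 consecutive days, starting 24 h after tumour transplant.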

P388 [28] = assay: Average percentage weight change on day 6 in murine leukemia P388 sensitive to 5-FU at a dose of 20 mg/kg; format: functional, Mus musculus; method in brief: as §4
P388 [29] = assay: Median survival time (MST) of murine leukemia P388 (1*10e 6 cells) resistant to 5-FU in […] mice, dose of 35 mg/kg(ip); format: functional, Mus musculus; method in brief: as §1
P388 [30] = assay: Percentage increase in life span of murine leukemia P388 sensitive to 5-FU, at a dose 35 mg/kg; format: functional; conditions: Mus musculus; method in brief: as §2
P388 [31] = assay: Average percentage weight change on day 6 in murine leukemia P388 resistant to 5-FU at a dose of 20 mg/Kg; format: functional, Mus musculus; method in brief: as §4
P388 [32] = assay: Average percentage weight change on day 6 in murine leukemia P388 sensitive to 5-FU at a dose of 35 mg/kg; format: functional, Mus musculus; method in brief: as §4
P388 [33] = assay: Percentage increase in life span of murine leukemia P388 resistant to 5-FU, at a dose 20 mg/kg; format: functional; conditions: Mus musculus; method in brief: as §2
P388 [34] = assay: Percentage increase in life span of murine leukemia P388 resistant to 5-FU, at a dose 35 mg/kg; format: functional; conditions: Mus musculus; method in brief: as §2
P388 [35] = assay: Average percentage weight change on day 6 in murine leukemia P388 resistant to 5-FU at a dose of 15 mg/kg; format: functional, Mus musculus; method in brief: as §4
P388 [36] = assay: Percentage increase in life span of murine leukemia P388 sensitive to 5-FU, at a dose 20 mg/kg; format: functional; conditions: Mus musculus; method in brief: as §2
P388 [37] = assay: Median survival time (MST) of murine leukemia P388 (1*10e 6 cells) sensitive to 5-FU in mice, dose of 20 mg/kg(ip); format: functional, Mus musculus; method in brief: as §1
P388 [38] = assay: Percentage increase in life span of murine leukemia P388 resistant to 5-FU, at a dose 15 mg/kg; format: functional; conditions: Mus musculus; method in brief: as §2
P388 [39] = assay: Median survival time (MST) of murine leukemia P388 (1*10e 6 cells) resistant to 5-FU in mice, dose of 15 mg/kg(ip); format: functional, Mus musculus; method in brief: as §1

O=c1[nH]c(=O)n([C@H]2C[C@H](O)[C@@H](COP3(=O)OCCCO3)O2)cc1F
MST (P388 [1]): 11 days
ILS at 108 mg/kg (P388 [2]): 11%
Weight change (P388 [3]): -8.8%
ILS at 300 mg/kg (P388 [4]): 0%
Weight change (P388 [5]): 1.7%
MST (P388 [6]): 10 days
Weight change (P388 [7]): 6.3%
MST (P388 [8]): 10 days
Weight change (P388 [9]): -12.4%
MST (P388 [10]): 10 days
Weight change (P388 [11]): 0.6%
Weight change (P388 [12]): 1.2%
MST (P388 [13]): 10 days
MST (P388 [14]): 10 days
ILS at 108 mg/kg (P388 [15]): 0%
ILS at 500 mg/kg (P388 [16]): 0%
MST (P388 [17]): 12 days
ILS at 180 mg/kg (P388 [18]): 11%
MST (P388 [19]): 10 days
ILS at 300 mg/kg (P388 [20]): 22%
Weight change (P388 [21]): 0%
Weight change (P388 [22]): 4.1%
ILS at 180 mg/kg (P388 [23]): 0%
ILS at 500 mg/kg (P388 [24]): 33%

O=c1[nH]cc(F)c(=O)[nH]1 [FLUOROURACIL]
MST (P388 [25]): 8 days
MST (P388 [26]): 11 days
Weight change (P388 [27]): -14.2%
Weight change (P388 [28]): -16.5%
MST (P388 [29]): 9 days
ILS at 35 mg/kg (P388 [30]): -11%
Weight change (P388 [31]): -3.9%
Weight change (P388 [32]): -21.8%
ILS at 20 mg/kg (P388 [33]): 10%
ILS at 35 mg/kg (P388 [34]): -10%
Weight change (P388 [35]): -6.2%
ILS at 20 mg/kg (P388 [36]): 111%
MST (P388 [37]): 19 days
ILS at 15 mg/kg (P388 [38]): 10%
MST (P388 [39]): 11 days
